The results in this text go back to ChEMBL document CHEMBL1137377, “Evaluation of azasterols as anti-parasitics” (J Med Chem, 2006).

The subject of one experiment is Leishmania donovani. Put plainly: Antileishmanial activity against Leishmania donovani amastigotes in CD1 mouse macrophage. In kind it is functional, organism-based. The following applies: read-out: ED50 (the source's name). The method, boiled down:
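Peritoneal macrophages from starch-induced CD1 mice, kept 24 h in RPMI1640 + 10% HIFCS at 37 °C, 5% CO2. Infected with L. donovani MHOM/ET/67/L82 amastigotes from hamster spleen at 5 parasites:1 macrophage. After 24 h, drug exposure for 5 days, overlay replaced day 3. Top concentration 30 µg/mL, quadruplicate. Slides methanol-fixed, Giemsa-stained, counted microscopically. ED50 by curve fitting.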

Another experiment concerns Trypanosoma cruzi. Put plainly: Antitrypanosomal activity against Trypanosoma cruzi trypomastigotes in CD1 mouse macrophage. In kind it is functional. To be noted: read-out: ED50 (the source's name). In outline: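 Starch-induced CD1 peritoneal macrophages plated at 4 × 10^5/mL, infected after 24 h with T. cruzi Tulahuan LAC-Z trypomastigotes. 24 h later, drug exposure for 3 days. ED50 by curve fitting.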

Experiment [1] relates to Trypanosoma brucei rhodesiense. The experiment in a line: Antitrypanosomal activity against Trypanosoma brucei rhodesiense trypomastigotes. The following applies: read-out: ED50 (the source's name). It counts as functional. In outline: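 Bloodstream-form STIB900 trypomastigotes grown in HMI-18 + 15% HIFCS at 37 °C, 5% CO2. Seeded at 2 × 10^5/mL onto drug dilutions (top 30 µg/mL) for 72 h. Alamar Blue read 5-6 h later by fluorescence (ex/em 530/585 nm). ED50 by curve fitting.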

For experiment [2], the system named is Plasmodium falciparum. Put plainly: Antimalarial activity against Plasmodium falciparum 3D7. It counts as functional, organism-based. To be noted: read-out: ED50 (the source's name). In outline:
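Synchronized ring-stage 3D7 culture at 1% parasitemia in RPMI 1640, 5% hematocrit, 37 °C, 5% CO2. Top final drug concentration 30 µg/mL. After 24 h, (3H)-hypoxanthine added (0.2 µCi/well), then 48 h further incubation. Plates freeze/thawed and harvested, and hypoxanthine uptake counted. ED50 by curve fitting.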

Experiment [3] relates to Plasmodium falciparum. The experiment in a line: Antimalarial activity against Plasmodium falciparum K1. The following applies: read-out: ED50 (the source's name). In kind it is functional, organism-based.
For another experiment, the system named is KB. The experiment in a line: Cytotoxicity against KB cell line. It counts as functional. To be noted: Homo sapiens, read-out: TD50 (the source's name).

pEC50: −log10 of the molar value.

With `COC(=O)CCCCCNC(=O)[C@@H](C)[C@H]1CC[C@H]2C3CC=C4C[C@@H](OC(C)=O)CC[C@]4(C)[C@H]3CC[C@]12C` (stereo partly specified), the pEC50 is less than 4.24 in the experiment with Leishmania donovani; 5.60 in the experiment with Trypanosoma cruzi; 5.46 in experiment [1]; 4.67 with Plasmodium falciparum [2]; 4.70 in the experiment with Plasmodium falciparum [3]. Also, in the experiment with KB, the CC50 is greater than 582 µM.
